Active and inactive are the calls of the source. The calls are words filed in the database; no cut-off is given here.
Experiments:
Homo sapiens [1] = species: Homo sapiens; assay: Selectivity ratio of IC50 for recombinant human N-terminal His-tagged PKM1 expressed in Escherichia coli to IC50 for recombinant human N-terminal His-tagged PKM2 expressed in Escherichia coli
Homo sapiens [2] = species: Homo sapiens; assay: Selectivity ratio of IC50 for recombinant human N-terminal His-tagged PKL expressed in Escherichia coli to IC50 for recombinant human N-terminal His-tagged PKM2 expressed in Escherichia coli
HCT-116 [3] = assay: Cytotoxicity against human HCT116 cells after 48 hrs by MTS assay; assay type: functional, cell-based
In short: (§1)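 Cells seeded at 5000–10 000 per well and treated 12 h later with a range of concentrations for 48 h. Viability read by MTS reduction. IC50 reported ± SD.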

MCF7 = assay: Cytotoxicity against human MCF7 cells after 48 hrs by MTS assay; assay type: functional, cell-based; in short: as §1
MDA-MB-231 = assay: Cytotoxicity against human MDA-MB-231 cells after 48 hrs by MTS assay; assay type: functional, cell-based; in short: as §1
HeLa = assay: Cytotoxicity against human HeLa cells after 48 hrs by MTS assay; assay type: functional, cell-based; in short: as §1
NCI-H1299 = assay: Cytotoxicity against human NCI-H1299 cells after 48 hrs by MTS assay; assay type: functional, cell-based; in short: as §1
B16 [4] = assay: Cytotoxicity against mouse B16 cells after 48 hrs by MTS assay; assay type: functional, cell-based; in short: as §1
BEAS-2B = assay: Cytotoxicity against human BEAS2B cells after 48 hrs by MTS assay; assay type: cell-based; in short: as §1
HCT-116 [5] = assay: Cytotoxicity against human HCT116 cells assessed as reduction in ATP production at 10 to 20 uM after 6 hrs by CellTiter-Glo luminescent assay; assay type: functional, cell-based
In short: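 HCT116 cells seeded at 5 × 10^5 per well in 6-well plates. Exposed 24 h later to 10 μM or 20 μM for 6 h. Cellular ATP read by CellTiter-Glo luminescence.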

Pyruvate kinase PKM [6] = target: T1, Pyruvate kinase PKM (Homo sapiens, UniProt P14618); assay: Inhibition of recombinant human N-terminal His-tagged PKM2 expressed in Escherichia coli preincubated for 25 mins in presence of PEP/FBP followed by ADP/NADH addition measured after 25 mins by PK-LDH assay
Target sequence in this assay (P14618 whole entry): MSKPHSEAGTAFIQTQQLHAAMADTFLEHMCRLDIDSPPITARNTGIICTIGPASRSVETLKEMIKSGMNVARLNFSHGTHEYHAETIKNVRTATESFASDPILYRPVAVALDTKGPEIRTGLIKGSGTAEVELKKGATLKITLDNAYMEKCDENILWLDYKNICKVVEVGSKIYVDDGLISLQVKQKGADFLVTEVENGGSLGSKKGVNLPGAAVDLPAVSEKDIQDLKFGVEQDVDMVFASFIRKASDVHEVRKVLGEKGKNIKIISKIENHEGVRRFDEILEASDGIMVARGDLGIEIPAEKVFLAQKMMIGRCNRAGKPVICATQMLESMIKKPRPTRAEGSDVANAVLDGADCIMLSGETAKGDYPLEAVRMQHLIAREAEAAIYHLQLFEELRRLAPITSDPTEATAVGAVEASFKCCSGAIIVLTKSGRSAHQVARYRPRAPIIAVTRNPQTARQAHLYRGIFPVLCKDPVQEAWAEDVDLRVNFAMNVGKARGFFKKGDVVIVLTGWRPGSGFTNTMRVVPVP

Pyruvate kinase PKM [7] = target: T1, Pyruvate kinase PKM; assay: Inhibition of recombinant human N-terminal His-tagged PKM1 expressed in Escherichia coli preincubated for 25 mins in presence of PEP/FBP followed by ADP/NADH addition measured after 25 mins by PK-LDH assay
Target sequence in this assay (P14618 whole entry): as above

Pyruvate kinase PKM [8] = target: T1, Pyruvate kinase PKM; assay: Inhibition of PKM2 in human HCT116 cells measured after 8 hrs by fluorescent PK-LDH assay; assay type: cell-based
In short: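 HCT116 cells exposed to 2.5, 5, 10 or 20 μM for 8 h, then lysed in NP40 buffer. Lysate pyruvate kinase activity was measured immediately by fluorescent PK–LDH coupled assay.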
Target sequence in this assay (P14618 2-531 limits assumed): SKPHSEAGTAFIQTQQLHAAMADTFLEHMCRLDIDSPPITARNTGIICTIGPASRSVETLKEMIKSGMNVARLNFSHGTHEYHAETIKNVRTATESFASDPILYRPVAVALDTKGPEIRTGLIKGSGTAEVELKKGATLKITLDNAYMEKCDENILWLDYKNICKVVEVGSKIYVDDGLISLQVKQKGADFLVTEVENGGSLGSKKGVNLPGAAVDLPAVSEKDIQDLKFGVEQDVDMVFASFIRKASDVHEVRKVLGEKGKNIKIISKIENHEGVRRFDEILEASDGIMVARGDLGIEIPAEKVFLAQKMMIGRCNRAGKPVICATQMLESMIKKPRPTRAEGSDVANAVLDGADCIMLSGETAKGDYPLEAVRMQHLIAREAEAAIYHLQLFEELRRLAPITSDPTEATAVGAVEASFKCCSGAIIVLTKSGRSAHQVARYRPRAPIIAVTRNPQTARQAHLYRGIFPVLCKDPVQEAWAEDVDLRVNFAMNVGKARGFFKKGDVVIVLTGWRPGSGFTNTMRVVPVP

Pyruvate kinase PKM [9] = target: T1, Pyruvate kinase PKM; assay: Inhibition of PKM2 in human HCT116 cells assessed as reduction in beta-catenin-induced CCND1 gene expression at 20 uM after 8 hrs by RT-qPCR analysis; assay type: cell-based
In short: (§2)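 HCT116 cells seeded at 5 × 10^5 per well and treated 24 h later with 20 μM for 8 h. RNA extracted with TRIzol and reverse-transcribed. GLUT1, LDH and CCND1 transcripts quantified by SYBR Green qPCR.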
Target sequence in this assay (P14618 2-531 limits assumed): as above

Pyruvate kinase PKM [10] = target: T1, Pyruvate kinase PKM; assay: Inhibition of PKM2 in human HCT116 cells assessed as reduction in cMYC-induced GLUT1 gene expression at 20 uM after 8 hrs by RT-qPCR analysis; assay type: cell-based; in short: as §2
Target sequence in this assay (P14618 2-531 limits assumed): as above

Pyruvate kinase PKM [11] = target: T1, Pyruvate kinase PKM; assay: Inhibition of PKM2 in human HCT116 cells assessed as reduction in cMYC-induced LDH gene expression at 20 uM after 8 hrs by RT-qPCR analysis; assay type: cell-based; in short: as §2
Target sequence in this assay (P14618 2-531 limits assumed): as above

B16 [12] = assay: Antitumor activity against mouse B16 cells implanted in ip dosed C57BL/6 mouse assessed as tumor growth inhibition administered every 2 days for 12 days; assay type: functional, organism-based
In short: (§3)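 Female mice given 1 × 10^6 B16 cells subcutaneously in the armpit. Dosing began about 6 days later, once tumors appeared, with N = 7 per group. Compound or vehicle (5% v/v DMAC in olive oil) was given ip every two days at 25 or 50 mg kg–1. Tumor volume was measured every two days as V = L(S2)π/6. Tumors were weighed individually. T/C was taken as relative tumor volume growth rate.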

B16 [13] = assay: Antitumor activity against mouse B16 cells implanted in C57BL/6 mouse assessed as reduction in tumor weight at 50 mg/kg, ip administered every 2 days for 12 days relative to control; assay type: functional; parameters: scale not given: the % may be the effect or the level left; in short: as §3
B16 [14] = assay: Antitumor activity against mouse B16 cells implanted in C57BL/6 mouse assessed as tumor weight at 25 mg/kg, ip administered every 2 days for 12 days relative to control; assay type: functional; in short: as §3
B16 [15] = assay: Antitumor activity against mouse B16 cells implanted in C57BL/6 mouse assessed as tumor volume at 50 mg/kg, ip administered every 2 days for 12 days measured during compound dosing relative to control; assay type: functional; in short: as §3
Mus musculus = assay: Toxicity in C57BL/6 mouse implanted with mouse B16 cells assessed as effect on body weight at 25 to 50 mg/kg, ip administered every 2 days for 12 days; assay type: organism-based; conditions: in vivo; in short: as §3
Pyruvate kinase PKLR = Pyruvate kinase PKLR (Homo sapiens, UniProt P30613); assay: Inhibition of recombinant human N-terminal His-tagged PKL expressed in Escherichia coli preincubated for 25 mins in presence of PEP/FBP followed by ADP/NADH addition measured after 25 mins by PK-LDH assay
[16] = test system: spontaneous PTEN-deleted breast carcinoma (Mus musculus); assay: Antitumor activity against mouse spontaneous PTEN-deleted breast carcinoma assessed as reduction in tumor growth at 50 mg/kg, ip administered every 2 days for 36 days
[17] = test system: spontaneous PTEN-deleted breast carcinoma (Mus musculus); assay: Antitumor activity against mouse spontaneous PTEN-deleted breast carcinoma assessed as reduction in tumor weight at 50 mg/kg, ip administered every 2 days for 36 days relative to control; parameters: scale not given: the % may be the effect or the level left

Chain of Pyruvate kinase PKLR (P30613 whole entry): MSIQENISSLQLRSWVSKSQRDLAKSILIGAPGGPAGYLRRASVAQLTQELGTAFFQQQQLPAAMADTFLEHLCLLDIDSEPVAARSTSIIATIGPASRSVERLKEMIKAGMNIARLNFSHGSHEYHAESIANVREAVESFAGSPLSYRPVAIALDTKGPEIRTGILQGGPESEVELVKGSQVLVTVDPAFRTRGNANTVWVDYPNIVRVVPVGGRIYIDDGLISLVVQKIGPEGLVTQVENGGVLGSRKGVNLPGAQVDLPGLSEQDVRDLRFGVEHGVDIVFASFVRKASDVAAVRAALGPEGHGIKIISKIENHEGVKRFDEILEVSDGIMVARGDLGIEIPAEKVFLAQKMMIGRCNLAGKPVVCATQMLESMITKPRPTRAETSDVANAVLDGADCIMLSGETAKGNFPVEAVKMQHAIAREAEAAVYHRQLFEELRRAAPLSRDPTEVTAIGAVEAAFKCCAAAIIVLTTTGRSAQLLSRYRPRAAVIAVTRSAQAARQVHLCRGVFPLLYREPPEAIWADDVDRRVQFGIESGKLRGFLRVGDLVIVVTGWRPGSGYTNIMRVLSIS

Question: What does the source list for CC(C)=CC[C@@H](O)C1=CC(=O)c2c(O)ccc(O)c2C1=O?
Answer: Ratio IC50 (Homo sapiens [1]): 1.5; Ratio IC50 (Homo sapiens [2]): 4.5

Question: How did the Activity (HCT-116 [3]) turn out when O=C1C(CSC(=S)N2CCCCC2)=C(CSC(=S)N2CCCCC2)C(=O)c2ccccc21 was run?
Answer: Its Activity is “Dose-dependent effect”.

Question: What about the IC50 (HCT-116 [3]; HCT-116, 48 h) of the same molecule?
Answer: Its IC50 is 77 nM.

Question: What about the Activity (MCF7) of the same molecule?
Answer: The Activity was “Dose-dependent effect”.

Question: And the IC50 (MCF7; MCF7, 48 h)?
Answer: The IC50 was 61 nM.

Question: And the Activity (MDA-MB-231)?
Answer: Its Activity is “Dose-dependent effect”.

Question: What about the IC50 (MDA-MB-231; MDA-MB-231, 48 h) of the same molecule?
Answer: Its IC50 is 135 nM.

Question: What about the Activity (HeLa) of the same molecule?
Answer: Its Activity is “Dose-dependent effect”.

Question: What about the IC50 (HeLa) of the same molecule?
Answer: The IC50 was 124 nM.

Question: What about the Activity (NCI-H1299) of the same molecule?
Answer: Its Activity is “Dose-dependent effect”.

Question: And the IC50 (NCI-H1299; NCI-H1299, 48 h)?
Answer: Its IC50 is 109 nM.

Question: And the Activity (B16 [4])?
Answer: The Activity was “Dose-dependent effect”.

Question: What about the IC50 (B16 [4]; B16, 48 h) of the same molecule?
Answer: The IC50 was 104 nM.

Question: And the IC50 (BEAS-2B)?
Answer: The IC50 was 32600 nM.

Question: What about the Activity (HCT-116 [5]) of the same molecule?
Answer: The Activity was “Active”.

Question: What about the IC50 (Pyruvate kinase PKM [6]) of the same molecule?
Answer: Its IC50 is 880 nM.

Question: What about the IC50 (Pyruvate kinase PKM [7]) of the same molecule?
Answer: The IC50 was 5070 nM.

Question: What about the inhibition (Pyruvate kinase PKM [8]) of the same molecule?
Answer: The inhibition was “Dose-dependent effect”.

Question: And the Ratio IC50 (Homo sapiens [1])?
Answer: The Ratio IC50 was 5.8.

Question: What about the inhibition (Pyruvate kinase PKM [9]) of the same molecule?
Answer: The inhibition was “Active”.

Question: And the inhibition (Pyruvate kinase PKM [10])?
Answer: The inhibition was “Active”.

Question: And the inhibition (Pyruvate kinase PKM [11])?
Answer: Its inhibition is “Active”.

Question: And the TGI (B16 [12])?
Answer: The TGI was “Dose-dependent effect”.

Question: What about the Activity (B16 [13]) of the same molecule?
Answer: The Activity was 30%.

Question: What about the Activity (B16 [14]) of the same molecule?
Answer: The Activity was 12%.

Question: And the T/C (B16 [15])?
Answer: Its T/C is 40%.

Question: What about the Activity (Mus musculus) of the same molecule?
Answer: The Activity was “Non-Toxic”.

Question: And the IC50 (Pyruvate kinase PKLR)?
Answer: The IC50 was 2900 nM.

Question: And the Ratio IC50 (Homo sapiens [2])?
Answer: The Ratio IC50 was 3.3.

Question: And the Activity [16]?
Answer: The Activity was “Active”.

Question: And the Activity [17]?
Answer: The Activity was 20%.

Source: ChEMBL document CHEMBL4257502, “Anti-cancer effect of a novel 2,3-didithiocarbamate-substituted naphthoquinone as a tumor metabolic suppressor in vitro and in vivo” (Medchemcomm, 2018)
